Measured values as given in article PMC8137579 (Cancer research, 2021).
“Also recorded” adds a separate entry of the source. Where two headings read alike, the source gives them in different places.

Columns and labels:
[1] = biological target: HuR dimerization (HuR-Nluc + HuR-Cluc reporter, U251 cells) (Homo sapiens, UniProt Q15717); test: cell-based split firefly luciferase - HuR dimerization assay
In short: (§1)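 Stable U251 lines carried doxycycline-inducible HuR-Nluc plus HuR-Cluc (dimer reporter) or full-length Fluc (control reporter), kept under hygromycin B and G418. 30,000–50,000 cells/well were induced with doxycycline 0.75 ug/ml for 48 h, then given test compound or vehicle for 6 h. Luminescence was read with D-luciferin substrate.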

[2] = test system: U251 cells expressing Fluc construct; test: split firefly luciferase assay, control reporter; format: cell-based
In short: as §1

aqueous solubility = format: physicochemical
kinases = test: SelectScreen kinase profiling; format: biochemical; conditions: compared to the parent SRI-41664
In short: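 Done as an outsourced SelectScreen kinase profiling service. 10-point titrations were run against NTRK1, AAK1, IRAK1, PIM1 and cMET kinases.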

U251 glioma cell line [3] = test: PrestoBlue cell viability assay, U251; format: cell-based
In short: (§2)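 PrestoBlue viability read-out after 48 h exposure to the test compound. U251 and LN229 were grown in DMEM/F12 with 10% FBS, 2 mM L-glutamine and 100 U/ml penicillin/streptomycin. Data were normalised to vehicle-treated cells, and dose-response curves were fitted with the Boltzmann equation to give IC50; n=5 per cell line.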

LN229 glioma cell line [4] = test: PrestoBlue cell viability assay, LN229; format: cell-based; conditions: read-out: IC50 cell viability, 48 hours of treatment
In short: as §2

[5] = test system: PDGx XD456 glioma cell line; test: PrestoBlue cell viability assay, XD456; format: cell-based, human; conditions: read-out: IC50 cell viability, 48 hours of treatment
U251 glioma cell line [6] = test: cell cycle analysis; format: cell-based; conditions: 10 uM for 18 hours
LN229 glioma cell line [7] = test: cell cycle analysis; format: cell-based; conditions: 10 uM for 18 hours
[8] = test system: PDGx XD456 glioma cell line; test: cell cycle analysis; format: cell-based, human; conditions: 10 uM for 18 hours
primary human neurons = test: toxicity in primary human neurons; format: cell-based
primary human astrocytes = test: toxicity in primary human astrocytes; format: cell-based
In short: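 Primary human neurons (poly-L-lysine plates) or astrocytes were treated up to 25 uM for 48 h. Cells were fixed in 3.7% paraformaldehyde (pH 7.4) for 13 min, permeabilised with 0.3% Triton X-100 and blocked with 3% BSA/glycine. Staining used anti-cleaved caspase-3 (1:200, overnight 4°C) and Alexa 594 secondary, with DAPI counterstain. Percent positive cells was scored; at least three experiments.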

Bcl2 mRNA = test: Taqman quantification of Bcl2 mRNA in glioma cell lines; format: cell-based; conditions: 10 uM for 24 hours
Mcl1 mRNA = test: Taqman quantification of Mcl1 mRNA in glioma cell lines; format: cell-based; conditions: for average decrease of Mcl1/18S mRNA ratio: 10 uM for 24 hours
In short: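 Glioma cells (U251, U87, LN229) were exposed to 10 uM test compound or vehicle for 24 h. mRNA was isolated with RNeasy Mini Kit and QIAshredder columns. Bcl2, Mcl1 and 18S transcripts were quantified by Taqman gene-specific probes. Bcl2/18S and Mcl1/18S ratios were compared with vehicle control; three experiments.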

[9] = biological target: interaction of the HuR protein with Bcl2 and Mcl1 mRNAs (Homo sapiens, UniProt Q15717); test: HuR/mRNA co-immunoprecipitation assay; format: cell-based; conditions: U251 cells
In short: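 Run in U251 cells with the RiboCluster Profiler RIP-assay kit and a polyclonal anti-HuR antibody. Co-precipitated Bcl2 and Mcl1 transcripts and 18S RNA were quantified by Taqman with gene-specific probes. Binding was compared with vehicle-treated control.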

[10] = test system: Bcl2 and Mcl1 protein levels; test: western blot of Bcl2 and Mcl1 proteins in cytoplasmic fractions; format: cell-based; conditions: U251 and XD456; 10 uM for 48 hours
In short: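 U251 and PDGx XD456 cells were treated for 48 h with test compound or vehicle. Nuclear and cytoplasmic fractions were separated with NE-PER reagents and verified by lamin A/C (nuclear) and tubulin alpha (cytoplasmic). Bcl2 and Mcl1 were detected by western blot.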

[11] = test system: cleaved caspase-3 and cleaved PARP; test: western blot of apoptosis markers; format: cell-based; conditions: glioma cell lines; 10 uM for 48 hours
In short: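 Glioma cell lines were given 10 uM test compound or vehicle for 48 h. Cleaved PARP and cleaved caspase-3 were probed by western blot.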

HuR protein = test: western blot of HuR protein levels; format: cell-based
U251 cell line [12] = test: attached cell colony formation assay, U251; format: cell-based
XD456 cell line [13] = test: attached cell colony formation assay, XD456; format: cell-based, human
U251 cell line [14] = test: soft agar colony formation assay, U251; format: cell-based
In short: (§3)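 Soft agar format: cells embedded in a 0.45% low-melting agarose top layer over a 0.9% agarose bottom layer. Colonies were stained with 0.1% crystal violet and counted after three weeks. n=3 attached, n=4 soft agar; Student t-test.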

XD456 cell line [15] = test: soft agar colony formation assay, XD456; format: cell-based, human
In short: as §3

[16] = in vivo pharmacokinetic assessment; design: species or system C57Bl/6 mice; conditions: mouse
[17] = test system: PDGx XD456 intracranial glioma; test: in vivo mouse intracranial glioma model; design: species or system athymic nude mice; conditions: 15 mg/kg, twice a day for three weeks, intraperitoneal
In short: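 Athymic nude mice bore intracranial PDGx XD456 cells transduced with firefly luciferase and EGFP. After 4.5 days of tumour establishment, mice were randomised to vehicle or test compound, 15 mg/kg ip twice daily for three weeks. Tumour bioluminescence (radiance) was imaged at weeks 2 and 3, with body weight tracked; n=5, Student t-test. Brain slices were checked for EGFP and immunostained for HuR, Bcl2 and Mcl1.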

Sequence of HuR dimerization (HuR-Nluc + HuR-Cluc reporter, U251 cells) (Q15717 2-326 limits assumed): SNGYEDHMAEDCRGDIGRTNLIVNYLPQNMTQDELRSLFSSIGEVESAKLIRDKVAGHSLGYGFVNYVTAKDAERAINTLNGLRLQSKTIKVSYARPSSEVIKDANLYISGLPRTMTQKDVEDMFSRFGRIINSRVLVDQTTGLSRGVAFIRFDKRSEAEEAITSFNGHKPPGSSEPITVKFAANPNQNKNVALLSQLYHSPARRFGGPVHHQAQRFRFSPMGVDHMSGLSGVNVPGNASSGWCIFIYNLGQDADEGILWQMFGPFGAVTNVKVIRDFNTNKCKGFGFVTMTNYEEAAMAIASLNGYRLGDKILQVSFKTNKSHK
Sequence of interaction of the HuR protein with Bcl2 and Mcl1 mRNAs (Q15717 2-326 limits assumed): as above

- maximum inhibition of HuR dimerization ([1]; 6 hours of cell treatment): 90±1%
- IC50 for inhibition of HuR dimerization, after increase in HuR dimerization by two fold ([1]; U251 with dox-inducible HuR-dimerization reporters, 6 hours): 1.9 ± 0.1 µM
- HuR inhibition potential in the presence of kinase inhibitors ([1]; all evaluated kinase inhibitors): retained its HuR inhibition potential
- IC50 ([1]; read-out: IC50 for inhibition of HuR dimerization, before increase in HuR dimerization, U251 with dox-inducible HuR-dimerization reporters, 6 hours): 1200 ± 100 nM
- IC50 ([1]; read-out: IC50 of inhibition of HuR dimerization, U251 cells co-expressing HuR-Nluc and HuR-Cluc, 6 hours of treatment): 1200 ± 200 nM
- aqueous solubility (aqueous solubility): readily soluble
- kinase inhibition potential (kinases): reduced kinase inhibition potential
- IC50 for inhibition of cell viability, after enhancement of HuR-dimer formation by two fold (U251 glioma cell line [3]; U251 with dox-inducible HuR-dimerization reporters, 48 hours): 8.0 ± 0.8 µM
- IC50 (U251 glioma cell line [3]; read-out: IC50 cell viability, U251, 48 hours of treatment): 2800 ± 600 nM
- IC50 (U251 glioma cell line [3]; read-out: IC50 for inhibition of cell viability, before enhancement of HuR-dimer formation, U251 with dox-inducible HuR-dimerization reporters, 48 hours): 2800 ± 400 nM
- IC50 (LN229 glioma cell line [4]): 3.2 ± 0.6 µM
- IC50 [5]: 4 ± 0.6 µM
- interaction of HuR protein with Bcl2 and Mcl1 mRNAs compared to control [9]: significant reduction
- brain-to-plasma concentration ratio [16]: 0.42±0.05
- BBB permeability ([16]; in vivo): superior BBB permeability
- half-life ([16]; 10 mg/kg by IP): 9.6 min
- weight changes compared to the control group [17]: not significant
SMILES: CN(c1ccc2ncc(-c3ccc4cn[nH]c4c3)n2n1)C1CCOCC1 [SRI-42127]
- half inhibition in the control reporter assay [2]: half inhibitions were not reached
- increase of cells in G1 phase compared to control (U251 glioma cell line [6]): 97±33%
- reduction of cells in S phase compared to control (U251 glioma cell line [6]): 65±4%
- increase of cells in G1 phase compared to control (LN229 glioma cell line [7]): 56±28%
- reduction of cells in S phase compared to control (LN229 glioma cell line [7]): 60±3%
- increase of cells in G1 phase compared to control [8]: 210±40%
- reduction of cells in S phase compared to control [8]: 70±3%
- decline of cellular metabolism of neurons (primary human neurons; 25 uM for 48 hours): about 44%
- neuronal cytotoxicity (primary human neurons; concentrations below 15 uM): low neuronal and astrocyte cytotoxicity
- cell numbers and cell sprouting of neurons (primary human neurons; up to 15 uM for 48 hours): remained unchanged
- morphological changes of neurons (primary human neurons; up to 15 uM for 48 hours): no morphological changes
- cleaved caspase-3 immunostaining in neurons (primary human neurons; up to 15 uM, 48 hours): no significant alterations
- astrocyte cytotoxicity (primary human astrocytes; concentrations below 15 uM): low neuronal and astrocyte cytotoxicity
- cleaved caspase-3 activation in astrocytes (primary human astrocytes; up to 15 uM): did not observe significant alterations
- average decrease of Bcl2/18S mRNA ratio (Bcl2 mRNA; LN229): 95±2%
- average decrease of Bcl2/18S mRNA ratio (Bcl2 mRNA; U87): 95±2%
- average decrease of Bcl2/18S mRNA ratio (Bcl2 mRNA; U251): 96±2%
- average decrease of Bcl2/18S mRNA ratio (Bcl2 mRNA; XD456): 96±2%
- average decrease of Mcl1/18S mRNA ratio (Mcl1 mRNA; LN229): 87±8%
- average decrease of Mcl1/18S mRNA ratio (Mcl1 mRNA; U87): 86±7%
- average decrease of Mcl1/18S mRNA ratio (Mcl1 mRNA; U251): 95±3%
- average decrease of Mcl1/18S mRNA ratio (Mcl1 mRNA; XD456): 90±9%
- reduction in Mcl1 mRNA compared to control (Mcl1 mRNA; range over U251, U87, LN229, XD456, 10 uM, 24 h): 87–95%
- Bcl2 and Mcl1 protein levels in cytoplasmic fractions compared to control [10]: dramatic reduction
- signs of apoptosis [11]: cleaved caspase-3 and cleaved PARP
- total HuR protein levels (HuR protein; 3 uM and 10 uM, 8–12 hours of treatment): did not alter
- HuR cytoplasmic levels versus control (HuR protein; prolonged treatment): decrease
- number of colonies (U251 cell line [12]; 3uM): 49±28
- number of colonies (U251 cell line [12]; 10 uM): No significant numbers of colonies were detected
- number of colonies (XD456 cell line [13]; 3uM): 34±12
- number of colonies (XD456 cell line [13]; 10 uM): No significant numbers of colonies were detected
- number of colonies (U251 cell line [14]; 3uM): 90±70
- number of colonies (U251 cell line [14]; 10 uM): No significant numbers of colonies were detected
- number of colonies (XD456 cell line [15]; 3uM): 39±6
- number of colonies (XD456 cell line [15]; 10 uM): No significant numbers of colonies were detected
- tumor progression (tumor reporter luminescence signal) compared to control group [17]: reduction of tumor progression; also recorded: not statistically significant
